Compound activity deposited in PubChem BioAssay by several laboratories.
PglD inh: C. jejuni PglD acetyltransferase inhibitors, primary screen, biochemical, DTNB colorimetric, single point | purified PglD enzyme, DTNB colorimetric CoA detection | hit rate 0.098% among 360,000 | UDP-N-acetylbacillosamine N-acetyltransferase PglD (Campylobacter jejuni) | inhibition, % at 12.5 µM; in the data active means inhibition above about 16%, passing the limit was not always enough
Cneo AK release: Cryptococcus neoformans cell lysis inducers, primary screen, AK release luminescence, single concentration. C. neoformans lysis, adenylate kinase release luminescence, 4 h; normalised: neutral wells 0, clomiphene wells 100. lysis activity, % at 15 µM. hit rate 0.2% among 360,000. AID 651654, 2012;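 active means mean lysis activity across replicates of at least 80%, whatever share of replicates individually reach that level; inactive means mean lysis activity below 80%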
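Material: C. neoformans cells; Schedule: 4 h static compound exposure, 37 °C, read 1 h post-reagent; Measured by: adenylate kinase release luminescence; Read-out: signal increase indicating cell lysis; Controls: Clomiphene as positive lysis control.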
CR mimetic SO: reduction of superoxide in aged yeast, primary screen, HTS. superoxide response (% of plate mean), % at 10 µM. S. cerevisiae aged cells, superoxide DHE fluorescence; hits give low values. hit rate 0.18% among 330,000;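 active means superoxide response under a set limit, about three screen SD below normal, cut at about 65% in these data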;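 further: yeast aged for seven days with compound at 30 °C before DHE staining; 100% = average MFI of all compound-treated wells on the plate with controls excluded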
rRNA inh HTS: reduced GFP signal of wild-type E. coli, primary screen, bacterial rRNA inhibitor project, GFP/RFP fluorescence, OD600, single point; hit rate 1.6% among 350,000; E. coli WT GFP vs humanized-ribosome RFP mutants, 24 h; hits give low values; DMSO median 0, no signal -100; GFP signal change (wild-type ribosome), % (concentration not given with the values);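 active means significant combined selectivity score with lowered wild-type GFP, culture density cut under 30%, mutant RFP and density less affected; inactive means any of these conditions unmet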
SUMO Mot1 rescue: yeast Mot1-301 growth rescue at high temperature, primary screen, SUMOylation pathway inhibitor project, S. cerevisiae, ATP luminescence, 38.5C; hit rate 1% among 320,000; S. cerevisiae Mot1-301 growth rescue; percent above DMSO median, 100 means doubled; AID 2716, 2010; growth rescue, % at 18.8 µM;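 active means every valid replicate shows activation above 250% relative to neutral control wells; inactive means the rest, any valid replicate at or below 250%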;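 further: OY570 slx delta 5 strain wells were the positive control but not used for scaling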
* marks the source's active call; other numbers are inactive results; i = inactive; · = no result shown; + = active, no number. This is a sample that favours compounds with a hit; in the whole collection about 2.2% have one here.

SMILES	PglD inh	Cneo AK release	CR mimetic SO	rRNA inh HTS	SUMO Mot1 rescue
C[C@H](CO)N1C[C@H](C)[C@@H](CN(C)Cc2cccc(F)c2)Oc2cc(-c3ccccc3)ccc2S1(=O)=O	1	63	·	6	·
O=C(c1ccc([N+](=O)[O-])cc1)N(Cc1ccccc1)c1ccccn1	6	0	103	9	-19
c1ccc(CSc2nccc(-c3ccco3)n2)cc1	-1	-2	103	-36*	-1
COc1ccc2c(c1)C1=NN(/C(C)=C/C(C)=O)C(c3ccc(F)cc3)C1CC2 (stereo not given)	2	-8	i	-27	3
CCOc1ccccc1/C=C/C(=O)c1ccc(Cl)cc1	·	·	95	-27*	-2
COc1ccc(Cl)cc1NC(=O)CN(C)C(=O)c1sccc1-c1ccccc1	-3	-2	100	-33*	9
COc1cccc(/C=C/C(=O)OCC(=O)c2ccc3c(c2)NC(=O)CO3)c1OC	0	1	100	-20*	-11
COCCCNc1ncnc2ccc(C)cc12	0	-8	91	·	15
CO[C@@H]1CN(C)C(=O)c2cc(NC(=O)C3CC3)ccc2OC[C@H](C)N(C(=O)c2ccncc2)C[C@H]1C	-1	102*	·	0	·
COc1ccc2c3c([nH]c2c1)[C@@H](CO)N(C(=O)NC(C)C)CC31CN(C(=O)C2CCCCC2)C1	·	·	·	-3	·
Cc1ccccc1NC(=O)c1cccc(N2C(=O)C3C4CCC(C4)C3C2=O)c1 (stereo not given)	14	7	95	·	3
COc1ccccc1S(=O)(=O)N1C[C@H](O)COC[C@H]2O[C@H](CC(=O)O)CC[C@@H]21	1	-3	·	5	·
Nc1nc(N)c(Cc2ccc(Cl)cc2Cl)c(N)n1	·	·	95	-29*	-1
O=[N+]([O-])c1ccc(O)c(C(C#Cc2ccccc2)N2CCOCC2)c1 (stereo not given)	·	·	92	-32*	-1
COC(=O)/C(=N/Nc1ccccc1)N1CCCc2ccccc21	10	6	103	-6	-24
CC(=O)N(C)C[C@@H]1Oc2cc(-c3cncnc3)ccc2S(=O)(=O)N([C@H](C)CO)C[C@H]1C	-3	1	·	-1	·
COc1ccc(CN(C)C(=O)c2ccc(COc3ccccc3)cc2)c(OC)c1	-16	-1	78	-1	111
O=C(CCc1c[nH]c2ccccc12)Nc1ccc(Nc2ccccc2)cc1	·	·	·	-31	·
CCOC(=O)C1CCCCN1Cc1ccc(-c2ccccc2)cc1 (stereo not given)	-3	1	105	-29*	1
COc1cccc(C(=O)NC(=S)Nc2ccccc2N2CCOCC2)c1	-2	36	98	·	9
COc1cccc(S(=O)(=O)Nc2ccc3c(c2)[C@H]2C[C@@H](CC(=O)NC4CCCCC4)O[C@@H](CO)[C@H]2O3)c1	4	101*	·	-7	·
O=C(C[C@@H]1C[C@H]2c3cc(NC(=O)c4cccnc4)ccc3O[C@H]2[C@@H](CO)O1)NCC1CC1	1	35	·	6	·
Cc1ccc(CNc2cc(C(=O)O)ccc2Cl)s1	5	0	101	-33*	-25
C[C@@H]1CCCCO[C@@H](CN(C)C)[C@@H](C)CN([C@H](C)CO)C(=O)c2cc(NS(C)(=O)=O)ccc2O1	2	1	·	4	·
C[C@H](CO)N1C[C@H](C)[C@H](CN(C)C(=O)Nc2ccccc2)Oc2c(NC(=O)c3ccncc3)cccc2C1=O	9	1	·	2	·
SMILES	PglD inh	Cneo AK release	CR mimetic SO	rRNA inh HTS	SUMO Mot1 rescue
O=C(NCc1ccc(F)cc1)[C@@H]1N[C@@H]2c3ccc(-c4ccccc4)c(=O)n3C[C@@H]2[C@H]1CO	0	-2	·	-7	·
COc1ccc(CNC(=O)C[C@H]2C[C@@H]3c4cc(NC(=O)NC5CCCC5)ccc4O[C@@H]3[C@@H](CO)O2)cc1	1	17	·	-4	·
C[C@@H]1CCCCO[C@H](CN(C)Cc2ccc(Cl)c(Cl)c2)[C@H](C)CN([C@@H](C)CO)C(=O)c2cc(NS(=O)(=O)c3ccc(Cl)cc3)ccc2O1	-2	0	·	-4	·
COC(=O)C1CCN(S(=O)(=O)Cc2ccccc2Cl)CC1	3	1	101	33	17
C[C@@H]1CCCCO[C@@H](CN(C)C(=O)C2CCCCC2)[C@H](C)CN([C@@H](C)CO)C(=O)c2cc(NC(=O)C3CCCCC3)ccc2O1	0	-1	·	-27	·
O=C(Nc1ccccc1C(=O)O)c1cc(S(=O)(=O)N2CCCCCC2)ccc1Cl	0	-2	131	-44*	5
Cc1cc(C)nc(N/N=C/C(Cl)=C/c2ccccc2)n1	·	·	100	-26*	-3
C[C@@H]1CN([C@H](C)CO)C(=O)c2cc(NC(=O)C3CC3)ccc2O[C@H]1CN(C)C(=O)Nc1ccc(C(F)(F)F)cc1	0	10	·	-7	·
COc1ccc(C(=O)COc2ccc3ccc(=O)oc3c2)c(OC)c1	-1	-1	100	2	1
N#C[C@H]1[C@H](c2ccccc2-c2cccc(F)c2)[C@@H](CO)N1C(=O)C1CCOCC1	·	·	·	2	·
COc1ccc(NC(=O)C2CCN(S(C)(=O)=O)CC2)cc1Cl	·	·	98	·	325*
N#Cc1ccc(C(=O)N2CCC3CC2c2cc(-c4ccc(F)cc4)ccc23)cc1 (stereo not given)	3	5	·	-26*	·
Cc1cc(C)c2c(=O)n(CC(=O)N3CCC(N4CCCCC4)CC3)sc2n1	16	2	105	9	-13
C=CCn1c(CCn2c3ccccc3c3ccccc32)n[nH]c1=S	2	-6	106	-27*	-10
O=C(C[C@H]1CC[C@@H]2[C@H](COC[C@@H](O)CN2S(=O)(=O)c2ccc(Cl)cc2)O1)NCc1ccncn1	-2	4	·	2	·
CCCCc1ccc(NC(=O)CSc2nc3ncccc3[nH]2)cc1	2	-1	122	-26*	20
O=c1c2cc([N+](=O)[O-])ccc2sn1-c1ccccc1	5	-8	·	10	·
COc1ccc2c3c(n(C)c2c1)[C@H](CO)N(Cc1ccccc1F)CC31CCN(C(=O)C2CCC2)CC1	·	·	·	-1	·
Clc1cccc(Nc2nc(-c3ccncc3)cs2)c1	·	·	113	-18	275*
CCOC(=O)C1(Cc2ccccc2C)CCCN(C(=O)CCc2cccnc2)C1 (stereo not given)	·	·	114	-18	782*
CNC[C@@H]1OCCCC[C@H](C)Oc2ccc(NC(=O)c3ccccc3)cc2C(=O)N([C@@H](C)CO)C[C@@H]1C	-41	82*	·	1	·
CN(C)CCCn1c(=O)n(C2CCCCC2)c(=O)c2c3c(sc21)CCCCC3	-3	88*	101	0	-15
CSCC[C@H](NC(=O)[C@H](Cc1ccccc1)n1c(=O)[nH]c2ccccc2c1=O)C(=O)N1CCC[C@@H]1C(=O)O	-3	1	133	·	735*
CCCNC(=O)N(C)C[C@H]1Oc2cc(-c3cccnc3)ccc2S(=O)(=O)N([C@@H](C)CO)C[C@H]1C	-1	-10	·	1	·
